Results as given in ChEMBL document CHEMBL5532693, “Design, synthesis and antimycobacterial activity of imidazo[1,5-a]quinolines and their zinc-complexes” (RSC Med Chem, 2024).
≈ marks a conversion by molar mass, not a printed value.

Legend:
[1] = tested on: Calu-3; experiment: Cytotoxicity against human Calu-3 cells assessed as reduction in cell viability at 100 uM incubated for 48 hrs by CellTiter-Glo Luminescent Cell Viability assay; type: toxicity, cell-based; settings: calu-3, 48 h
How it was run: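 Confluent Calu-3 cells in DMEM/F-12 GlutaMAX with 10% FCS and 1% penicillin/streptomycin, 37°C, 5% CO2. Compounds were dissolved in DMSO (10 mM stocks) and tested once at 100 μM final with 1% DMSO, in triplicate, for 48 h. ATP luminescence was normalized to the DMSO control (100%). Viability below 80% was classed as cytotoxic. Ionomycin 100 μM served as positive control.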

[2] = tested on: Mycobacterium tuberculosis; experiment: Antibacterial activity against Mycobacterium tuberculosis H37Ra assessed as inhibition of bacterial growth incubated for 7 days by BacTiter-Glo reagent based assay; type: functional
How it was run: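 M. tuberculosis H37Ra pre-grown 14 days in 7H9 with palmitic acid, casitone, BSA, catalase and 0.2% glycerol (37°C, 180 rpm, 85% rH). Diluted to McFarland 1, then to 1 × 10⁶ cells/mL. Compounds were in DMSO. Plates were held 7 days microaerophilic at 37°C/5% CO₂, with ATP luminescence read-out. MIC was the lowest concentration giving ≥85% inhibition versus blank-normalised untreated growth.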

[3] = tested on: Mycobacterium tuberculosis; experiment: Antibacterial activity against Mycobacterium tuberculosis; type: functional

Row | Molecule | Activity [1] | MIC [3] [µM] | other results
1 | c1ccc(-c2nc(-c3cc4ccccc4cn3)c3ccc4ccccc4n23)cc1 | Non-Toxic |  | MIC ([2]; 168 h, time 7 day): 0.5 µM (≈ 0.186 µg/mL)
2 | GENTAMICIN |  |  | MIC ([2]; time 7.0 day): 4 µM
3 | COc1nc2ccc(Br)cc2cc1[C@@H](c1ccccc1)[C@@](O)(CCN(C)C)c1cccc2ccccc12 [BEDAQUILINE] |  | 0.03 (≈ 0.0167 µg/mL) | 
4 | CC[C@@H](CO)NCCN[C@@H](CC)CO [ETHAMBUTOL] |  | 0.3 (≈ 0.0613 µg/mL) | 
5 | NCC[C@H](O)C(=O)N[C@@H]1C[C@H](N)[C@@H](O[C@H]2O[C@H](CN)[C@@H](O)[C@H](O)[C@H]2O)[C@H](O)[C@H]1O[C@H]1O[C@H](CO)[C@@H](O)[C@H](N)[C@H]1O [AMIKACIN] |  | 0.4 (≈ 0.234 µg/mL) | 
6 | c1ccc(-c2nc(-c3ccccc3)n3c2ccc2ccccc23)cc1 | Non-Toxic |  | 
7 | c1ccc(-c2nc(-c3ncccn3)c3ccc4ccccc4n23)cc1 | Toxic |  | 
8 | CCc1cc(C(N)=S)ccn1 [ETHIONAMIDE] |  | 10 (≈ 1.66 µg/mL) | 
9 | c1ccc(-c2nc(-c3cccc4ccccc34)n3c2ccc2ccccc23)nc1 | Toxic |  | MIC ([2]; 168 h, time 7 day): 1 µM (≈ 0.371 µg/mL)
10 | NNC(=O)c1ccncc1 [ISONIAZID] |  | 0.3 (≈ 0.0411 µg/mL) | 
11 | c1ccc(-c2ccc(-c3nc(-c4ccccc4)n4c3ccc3ccccc34)nc2)cc1 | Non-Toxic |  | 
12 | c1ccc(-c2nc(-c3ccccn3)n3c2ccc2ccccc23)cc1 | Toxic |  | MIC ([2]; 168 h, time 7 day): 25 µM (≈ 8.03 µg/mL)
13 | c1ccc(N(c2ccccc2)c2nc(-c3ccccn3)c3ccc4ccccc4n23)cc1 | Non-Toxic |  | 
14 | CN(C)c1ccccc1-c1nc(-c2ccccc2)n2c1ccc1ccccc12 | Toxic |  | 
15 | C[C@H]1COc2c(N3CCN(C)CC3)c(F)cc3c(=O)c(C(=O)O)cn1c23 [LEVOFLOXACIN ANHYDROUS] |  | 0.8 (≈ 0.289 µg/mL) | 
16 | c1ccc(-c2nc(-c3ccccn3)c3ccc4ccccc4n23)cc1 | Toxic |  | 
17 | COc1ccccc1-c1nc(-c2ccccc2)n2c1ccc1ccccc12 | Non-Toxic |  | 
18 | c1ccc(-c2nc(-c3cccs3)c3ccc4ccccc4n23)cc1 | Non-Toxic |  | 
19 | c1ccc(-c2nc(-c3ccccn3)n3c2ccc2ccccc23)nc1 | Non-Toxic |  | MIC ([2]; 168 h, time 7 day): 6 µM (≈ 1.93 µg/mL)
